Activity calls are given as the source filed them. The calls are words filed in the database; no cut-off is given here.
Assays:
Escherichia coli [1] = experiment: Inhibition of intrinsic ATPase activity of Escherichia coli SecA expressed in Escherichia coli BL21.19 cells assessed as hydrolysis of ATP at 200 uM after 2 hrs by malachite green colorimetric method
Method in brief: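 Single-concentration screen: compound at 200 µM with His-tagged ecSecA at 0.5 µM (50 µg/ml) and 100 µM ATP, 37 °C, 2 h. Buffer was 50 mM Tris–HCl, 50 mM KCl, 5 mM MgCl2, 0.4 mg/ml BSA, pH 8.0. Free Pi was detected with malachite green reagent (20 min rt, absorbance 660 nm).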

Staphylococcus aureus = experiment: Inhibition of intrinsic ATPase activity of Staphylococcus aureus SecA expressed in Escherichia coli BL21.19 cells assessed as hydrolysis of ATP after 2 hrs by malachite green colorimetric method; details: dose or concentration not given here
Method in brief: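 His-tagged saSecA1 at 4 µM (400 µg/ml) was incubated at 28 °C for 2 h with 100 µM ATP. Buffer was 50 mM HEPES, 50 mM KCl, 2 mM MgCl2, 0.4 mg/ml BSA, pH 7.5. Liberated Pi was quantified with malachite green (20 min room temperature, 660 nm).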

[2] = Inhibition of intrinsic ATPase activity of Escherichia coli SecA expressed in Escherichia coli BL21.19 cells assessed as hydrolysis of ATP after 2 hrs by malachite green colorimetric method
Method in brief: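 Recombinant His-tagged ecSecA at 0.5 µM (50 µg/ml) was incubated at 37 °C with 100 µM ATP and compound (0–200 µM) for 2 h. Buffer was 50 mM Tris–HCl, 50 mM KCl, 5 mM MgCl2, 0.4 mg/ml BSA, pH 8.0. Released Pi was read with malachite green (20 min rt, 660 nm). Rates were taken relative to no-compound, and IC50 was fitted by nonlinear regression from three independent experiments.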

[3] = Inhibition of ATPase activity of Escherichia coli SecA expressed in Escherichia coli BL21.19 cells assessed as hydrolysis of ATP after 2 hrs using Dixon plot analysis by malachite green colorimetric method
Escherichia coli [4] = experiment: Mixed-type inhibition of ATPase activity of Escherichia coli SecA expressed in Escherichia coli BL21.19 cells assessed as hydrolysis of ATP after 2 hrs using MM equation at 25 to 200 uM by malachite green colorimetric method

Compound | Activity (Escherichia coli [1]) | inhibition (Escherichia coli [1]) [%] | inhibition (Staphylococcus aureus) [%] | other results
COCCNc1nc2nc(N)nc(N3CCOCC3)c2s1 | Active |  |  | 
Cc1cccc(NC(=O)N2CCN(c3nc4nc(N)nc(-c5ccc(F)cc5)c4s3)CC2)c1 |  | 50 | 40 | 
CC(C)(C)OC(=O)N1CCN(c2nc3nc(N)nc(-c4ccc(F)cc4)c3s2)CC1 |  | 50 |  | 
Nc1nc(N2CCOCC2)c2sc(-c3ccc(F)cc3)nc2n1 | Active |  |  | 
Nc1nc(N2CCOCC2)c2sc(/C=C/c3ccccc3)nc2n1 |  | 70 | 40 | IC50 [2]: 197 µM
Nc1nc(N2CCOCC2)c2sc(C#Cc3ccccc3)nc2n1 | Active |  | 40 | 
COCCNc1nc2nc(N)nc(-c3ccc(F)cc3)c2s1 |  | 50 |  | 
CC(=O)N1CCN(c2nc(N)nc3nc(-c4ccc(F)cc4)sc23)CC1 |  | 50 |  | 
Nc1nc(-c2ccc(F)cc2)c2sc(N3CCN(C(=O)COc4ccc(Cl)cc4)CC3)nc2n1 |  | 76 |  | IC50 [2]: 135 µM; Ki [3]: 60 µM; inhibition (Escherichia coli [4]): Active
Nc1nc(-c2ccc(F)cc2)c2sc(N3CCNCC3)nc2n1 |  | 35 |  | 
Nc1nc(N2CCN(C(=O)COc3ccc(Cl)cc3)CC2)c2sc(-c3ccc(F)cc3)nc2n1 |  | 50 |  | 
Nc1nc(N2CCOCC2)c2sc(N3CCOCC3)nc2n1 | Active |  |  | 
Cc1cccc(NC(=O)N2CCN(c3nc(N)nc4nc(-c5ccc(F)cc5)sc34)CC2)c1 |  |  | 40 | 

Reference: ChEMBL document CHEMBL1641421, “Synthesis of novel 5-amino-thiazolo[4,5-d]pyrimidines as E. coli and S. aureus SecA inhibitors” (Bioorg Med Chem, 2011)
